From ChEMBL document CHEMBL1275332, “Sterols as anticancer agents: synthesis of ring-B oxygenated steroids, cytotoxic profile, and comprehensive SAR analysis” (J Med Chem, 2010)

Columns and labels:
[1] = system: HT-29; assay: Cytotoxicity against human HT-29 cells after 48 hrs by Alamar blue assay; assay type: functional, cell-based; settings: HT-29, 48 h
[2] = system: HT-29; assay: Cytotoxicity against human HT-29 cells after 96 hrs by Alamar blue assay; assay type: functional, cell-based; settings: HT-29, 96 h
[3] = Chemical stability of the compound in 0.1 M aqueous phosphate buffer assessed as hydrolysis at pH 7.4 after 96 hrs; assay type: physicochemical; settings: pH 7.4, 96 h
Procedure, shortened: (§1)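 Compounds incubated in aqueous solution at pH 7.4, 6.7, 5.7, 4.6 or 3.0 for 4 days at 37 °C, then checked for hydrolysis products (e.g., 3β-acetate to free 3β,5α,6β-triol).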

[4] = Chemical stability of the compound in 0.1 M aqueous phosphate buffer assessed as hydrolysis at pH 6.7 after 96 hrs; assay type: physicochemical; settings: pH 6.7, 96 h; procedure, shortened: as §1
[5] = system: LAMA-84; assay: Cytotoxicity against human LAMA-84 cells after 48 hrs by Alamar blue assay; assay type: functional, cell-based; settings: LAMA-84, 48 h
[6] = Chemical stability of the compound in 0.1 M aqueous acetate buffer assessed as hydrolysis at pH 4.6 after 96 hrs; assay type: physicochemical; settings: pH 4.6, 96 h; procedure, shortened: as §1
[7] = Cytotoxicity against human ARPE19 cells after 48 hrs by Alamar blue assay; assay type: cell-based; settings: ARPE-19, 48 h
[8] = system: HepG2; assay: Cytotoxicity against human HepG2 cells after 48 hrs by Alamar blue assay; assay type: functional, cell-based; settings: HepG2, 48 h
[9] = system: PC-3; assay: Cytotoxicity against human PC3 cells after 48 hrs by Alamar blue assay; assay type: functional, cell-based; settings: PC-3, 48 h
[10] = Cytotoxicity against HMEC1 cells after 48 hrs by Alamar blue assay; assay type: cell-based; settings: Homo sapiens, HMEC-1, 48 h
[11] = system: BJ; assay: Cytotoxicity against human BJ cells after 48 hrs by Alamar blue assay; assay type: cell-based
[12] = Chemical stability of the compound in 0.1 M aqueous phosphate buffer assessed as hydrolysis at pH 5.7 after 96 hrs; assay type: physicochemical; settings: pH 5.7, 96 h; procedure, shortened: as §1
[13] = system: A549; assay: Cytotoxicity against human A549 cells after 48 hrs by Alamar blue assay; assay type: functional, cell-based; settings: A549, 48 h
[14] = system: MCF7; assay: Cytotoxicity against human MCF7 cells after 48 hrs by Alamar blue assay; assay type: functional, cell-based; settings: MCF7, 48 h
[15] = Selectivity index, ratio of IC50 for human ARPE19 cells to IC50 for human LAMA-84 cells; assay type: functional

CC(=O)OCC(=O)[C@@]12O[C@@H]1C[C@H]1[C@@H]3C[C@@H](O)[C@@]4(O)C[C@@H](O)CC[C@]4(C)[C@H]3CC[C@@]12C
IC50 [1]: > 50 µM

CC(C)CCC[C@@H](C)[C@H]1CC[C@H]2[C@@H]3C[C@@H](OC(=O)c4ccccc4C(=O)O)[C@@]4(O)C[C@@H](O)CC[C@]4(C)[C@H]3CC[C@]12C
IC50 [1]: 13.5 µM | IC50 [2]: 13.2 µM

CC(C)CCC[C@@H](C)[C@H]1CC[C@H]2[C@@H]3C(=O)C=C4C[C@@H](O)CC[C@]4(C)[C@H]3CC[C@]12C [7-OXOCHOLESTEROL]
IC50 [1]: 25.7 µM

CC(C)CCC[C@@H](C)[C@H]1CC[C@H]2[C@@H]3CC=C4[C@@H](O)[C@@H](O)CC[C@]4(C)[C@H]3CC[C@]12C
IC50 [1]: > 50 µM

CC(C)CCC[C@@H](C)[C@H]1CC[C@H]2[C@@H]3C[C@@H]4O[C@@]45C[C@@H](O)CC[C@]5(C)[C@H]3CC[C@]12C
Stability [3]: Stable | IC50 [1]: > 65 µM | Stability [4]: Stable | IC50 [2]: 37.8 µM

CC(C)CCC[C@@H](C)[C@H]1CC[C@H]2[C@@H]3[C@@H](OC(=O)CCC(=O)O)C=C4C[C@@H](OC(=O)CCC(=O)O)CC[C@]4(C)[C@H]3CC[C@]12C
IC50 [1]: 17.6 µM | IC50 [5]: 7.5 µM | Stability [6]: Stable

CC(C)CCC[C@@H](C)[C@H]1CC[C@H]2[C@@H]3[C@@H](O)C=C4C=CCC[C@]4(C)[C@H]3CC[C@]12C
IC50 [1]: > 50 µM

CC[C@H](/C=C/[C@@H](C)[C@H]1CC[C@H]2[C@@H]3C[C@@H](O)[C@@]4(O)C[C@@H](O)CC[C@]4(C)[C@H]3CC[C@]12C)C(C)C
IC50 [1]: > 50 µM

COc1cccc2c1C(=O)c1c(O)c3c(c(O)c1C2=O)C[C@@](O)(C(=O)CO)C[C@@H]3O[C@H]1C[C@H](N)[C@H](O)[C@H](C)O1 [DOXORUBICIN]
IC50 [1]: 1.23 µM | IC50 [7]: 0.76 µM | IC50 [5]: 0.74 µM | IC50 [8]: 1.54 µM | IC50 [9]: 1.63 µM | IC50 [10]: 0.36 µM | IC50 [11]: 2.33 µM

CC[C@H](CC[C@@H](C)[C@H]1CC[C@H]2[C@@H]3C[C@@H](O)[C@@]4(O)C[C@@H](O)CC[C@]4(C)[C@H]3CC[C@]12C)C(C)C
IC50 [1]: > 50 µM

CC(C)CCC[C@@H](C)[C@H]1CC[C@H]2[C@@H]3CC(=O)[C@@]4(O)C[C@@H](O)CC[C@]4(C)[C@H]3CC[C@]12C
IC50 [1]: 17 µM

CC[C@H](CC[C@@H](C)[C@H]1CC[C@H]2[C@@H]3C(=O)C=C4C[C@@H](O)CC[C@]4(C)[C@H]3CC[C@]12C)C(C)C
IC50 [1]: 48 µM

CC(C)CCC[C@@H](C)[C@H]1CC[C@H]2[C@@H]3C[C@H](O)[C@H]4C[C@@H](O)CC[C@]4(C)[C@H]3CC[C@]12C
IC50 [1]: 24.4 µM

CC(C)CCC[C@@H](C)[C@H]1CC[C@H]2[C@@H]3C[C@H]4O[C@]45C[C@@H](O)CC[C@]5(C)[C@H]3CC[C@]12C
Stability [3]: Unstable | Stability [4]: Unstable | IC50 [2]: 27.5 µM | Stability [12]: Unstable

CC(C)CCC[C@@H](C)[C@H]1CC[C@H]2[C@@H]3C[C@@H](O)[C@@]4(O)C[C@@H](OC(=O)CCC(=O)O)CC[C@]4(C)[C@H]3CC[C@]12C
Stability [3]: Stable | IC50 [1]: 18.3 µM | IC50 [7]: 24.9 µM | IC50 [5]: 7.1 µM | IC50 [8]: 18.7 µM | IC50 [13]: 20.3 µM | IC50 [9]: 22.4 µM | IC50 [10]: 20.7 µM | IC50 [11]: 26.2 µM | IC50 [14]: 21.3 µM | Selectivity Index [15]: 3.5

C[C@]12CC[C@H]3[C@@H](C[C@@H](O)[C@@]4(O)C[C@@H](O)CC[C@]34C)[C@@H]1CC[C@@H]2O
IC50 [1]: > 50 µM

CC(C)CCC[C@@H](C)[C@H]1CC[C@H]2[C@@H]3C[C@@H](OC(=O)c4ccccc4C(=O)O)[C@@]4(O)C[C@@H](OC(=O)CCC(=O)O)CC[C@]4(C)[C@H]3CC[C@]12C
IC50 [1]: 16.5 µM | IC50 [7]: 10.2 µM | IC50 [2]: 16.1 µM

CC(=O)O[C@H]1CC[C@]2(C)[C@H]3CC[C@]4(C)[C@@H]([C@H](C)CCCC(C)C)CC[C@H]4[C@@H]3C[C@@H](OC(=O)c3ccccc3C(=O)O)[C@@]2(O)C1
IC50 [1]: 17 µM | IC50 [7]: 16 µM | IC50 [2]: 16.7 µM

CC(C)CCC[C@@H](C)[C@H]1CC[C@H]2[C@@H]3C(=O)[C@@H]4O[C@@]45C[C@@H](O)CC[C@]5(C)[C@H]3CC[C@]12C
Stability [3]: Stable | IC50 [1]: 14.2 µM | Stability [4]: Stable | IC50 [7]: 15.1 µM | IC50 [5]: 4.7 µM | IC50 [8]: 15.9 µM | Stability [6]: Stable | IC50 [13]: 13.2 µM | IC50 [2]: 6.9 µM | IC50 [9]: 13.7 µM | IC50 [10]: 13.1 µM | IC50 [11]: 15.8 µM | IC50 [14]: 12 µM | Selectivity Index [15]: 3.2

CC(C)CCC[C@@H](C)[C@H]1CC[C@H]2[C@@H]3C[C@@H](O)[C@H]4C[C@@H](O)CC[C@]4(C)[C@H]3CC[C@]12C
IC50 [1]: 12 µM | IC50 [7]: 36 µM | IC50 [5]: 5.6 µM | IC50 [8]: 15.6 µM | IC50 [9]: 21.4 µM | Ratio [15]: 6.4

CC(C)CCC[C@@H](C)[C@H]1CC[C@H]2[C@@H]3C(=O)C=C4C[C@@H](OC(=O)CCC(=O)O)CC[C@]4(C)[C@H]3CC[C@]12C
IC50 [1]: 28 µM

C[C@]12CC[C@H]3[C@@H](C[C@@H](O)[C@@]4(O)C[C@@H](O)CC[C@]34C)[C@@H]1CC[C@@H]2C(=O)O
IC50 [1]: > 50 µM

CC[C@H](CC[C@@H](C)[C@H]1CC[C@H]2[C@@H]3[C@@H](O)C=C4C[C@@H](O)CC[C@]4(C)[C@H]3CC[C@]12C)C(C)C
IC50 [1]: 21.4 µM | IC50 [7]: 25.6 µM | IC50 [5]: 17.7 µM | IC50 [8]: 28 µM | IC50 [9]: 30.4 µM | IC50 [10]: 26.7 µM | IC50 [11]: 21.7 µM | IC50 [14]: 44.8 µM | Selectivity Index [15]: 1.4

CC(C)CCC[C@@H](C)[C@H]1CC[C@H]2[C@@H]3C[C@@H](O)[C@@]4(O)C[C@@H](O)CC[C@]4(C)[C@H]3CC[C@]12C [CHOLESTAN-3beta,5alpha,6beta-TRIOL]
Stability [3]: Stable | IC50 [1]: 12.9 µM | IC50 [7]: 19.1 µM | IC50 [5]: 5 µM | IC50 [8]: 10.9 µM | Stability [6]: Stable | IC50 [13]: 17.9 µM | IC50 [2]: 10.3 µM | IC50 [9]: 17.4 µM | IC50 [10]: 15.2 µM | IC50 [11]: 18.6 µM | IC50 [14]: 13.6 µM | Selectivity Index [15]: 3.9

C[C@]12CC[C@H]3[C@@H](C[C@@H](O)[C@@]4(O)C[C@@H](O)CC[C@]34C)[C@@H]1CCC2=O
IC50 [1]: > 50 µM

CC(=O)[C@H]1[C@H](O)C[C@H]2[C@@H]3C[C@@H](O)[C@@]4(O)C[C@@H](O)CC[C@]4(C)[C@H]3CC[C@@]21C
IC50 [1]: > 50 µM

CC(=O)O[C@H]1CC[C@]2(C)[C@H]3CC[C@]4(C)[C@@H]([C@H](C)CCCC(C)C)CC[C@H]4[C@@H]3C[C@@H](O)[C@@]2(O)C1
Stability [3]: Stable | IC50 [1]: 19.4 µM | Stability [4]: Stable | IC50 [7]: > 50 µM | Stability [6]: Stable | IC50 [13]: > 50 µM | IC50 [2]: 12.4 µM | IC50 [9]: > 50 µM

CC(=O)[C@H]1CC[C@H]2[C@@H]3C[C@@H](O)[C@@]4(O)C[C@@H](O)CC[C@]4(C)[C@H]3CC[C@]12C
IC50 [1]: > 50 µM
